Calls of active or inactive are those of the source. No cut-off for these calls is given here.

Among the data in ChEMBL document CHEMBL5712892, “EZH1 and EZH2 promote skeletal growth by repressing inhibitors of chondrocyte proliferation and hypertrophy” (Nat Commun, 2016) are inhibition values, retold here.

For experiment [1], the target named is T1, EZH1/2 (Mus musculus) (UniProt Q61188+P70351). The experiment is described as follows: Inhibition of Ezh1/2 in wild-type C57BL/6 mouse isolated primary chondrocyte monolayer culture assessed as increase in Igfbp5 expression at 2 uM by immunostaining analysis. Format: cell-based.
Experiment [2] deals with T1, EZH1/2 (Mus musculus). As to the kind of experiment: Inhibition of Ezh1/2 in Igf1-treated wild-type C57BL/6 mouse fetal metatarsal bone assessed as reduction in hypertrophic cell size at 2 uM. It counts as tissue-based. The method, boiled down: (§1)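 Fetal metatarsals (middle three) from E18 wild-type C57BL/6 mice cultured 3 days at 37 °C, 5% CO2 in α-MEM with 0.2% BSA, 0.1 mM β-glycerophosphate, 50 µg ml-1 ascorbic acid. DMSO or UNC1999 (2 µM), ± Igf1 100 ng ml-1, Igfbp3 50 nM or Igfbp5 50 nM, added at start and refreshed day 2. Hypertrophic cell heights averaged within a 100×100 µm area at HZ centre; N = 6.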

Experiment [3] has as its target T1, EZH1/2 (Mus musculus). As to the kind of experiment: Inhibition of Ezh1/2 in wild-type C57BL/6 mouse isolated primary chondrocytes transfected with Cdkn2b SiRNA assessed as reduction in cell proliferation at 2 uM measured after 24 hrs by [3H]thymidine based liquid scintillation counting analysis. The settings on record: Primary chondrocyte. The method, boiled down:
(§2)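 Primary chondrocytes (1×10^5 per well) from 1-week-old wild-type mice were hyaluronidase-treated (5 U ml-1, 6 h) at 40 h. They were then transfected with 40 pmol siRNA against Cdkn2a and/or Cdkn2b, or scrambled control, using Lipofectamine 2000. DMSO or 2 µM UNC1999 was added 16 h post-transfection. Proliferation was measured 24 h later by 3H-thymidine uptake and scintillation counting; N = 6.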

Experiment [4] concerns the target T1, EZH1/2 (Mus musculus). The experiment is described as follows: Inhibition of Ezh1/2 in wild-type C57BL/6 mouse isolated primary chondrocyte pellets assessed as increase in Igfbp3 expression at 2 uM by RT-PCR analysis. It counts as cell-based. In outline: (§3)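 Pellets of 2.4×10^5 primary chondrocytes from 1-week-old wild-type mice (400 g, 10 min) were cultured up to 4 weeks, switched to 0.1% FBS medium after 16 h. DMSO or UNC1999 (2 µM final) was added at 16 h and refreshed every other day. Col10a1, Ihh, Igfbp3 and Igfbp5 mRNA were measured by real-time RT-PCR at several time points; two-way ANOVA, N = 6.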

The target in experiment [5] is T1, EZH1/2 (Mus musculus). The experiment is described as follows: Inhibition of Ezh1/2 in Igfbp3-treated wild-type C57BL/6 mouse fetal metatarsal bone assessed as reduction in hypertrophic cell size at 2 uM. Format: tissue-based. The method, boiled down:
as §1

Experiment [6] has as its target T1, EZH1/2 (Mus musculus). The experiment is described as follows: Inhibition of Ezh1/2 in wild-type C57BL/6 mouse isolated primary chondrocyte pellets assessed as reduction in H3K27me3 level at 2 uM measured after 1 week by immunohistological staining based assay. Format: cell-based. The settings on record: time 1.0 weeks. In outline:
(§4)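 Chondrocyte pellets (2.4×10^5 cells, from 1-week-old wild-type mice) were kept in 0.1% FBS medium with DMSO or 2 µM UNC1999 from 16 h, refreshed every other day, for 1 week. Sections were immunostained for H3K27me2 or H3K27me3 (1:1,000, proteinase K retrieval, DAB).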

In experiment [7] the target is T1, EZH1/2 (Mus musculus). As to the kind of experiment: Inhibition of Ezh1/2 in wild-type C57BL/6 mouse fetal metatarsal bone assessed as reduction in H3K27me2 expression at 2 microM by immunohistochemical analysis. Format: tissue-based. The method, boiled down:
(§5)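 E18 wild-type C57BL/6 metatarsals cultured 3 days with DMSO or 2 µM UNC1999, added at start and refreshed day 2. Paraffin sections were proteinase K retrieved (100 µg ml-1, 30 min, room temperature) and peroxidase blocked. They were immunostained with anti-H3K27me2 or anti-H3K27me3 (1:1,000) by ABC/DAB.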

Experiment [8] addresses T1, EZH1/2 (Mus musculus). The experiment is described as follows: Inhibition of Ezh1/2 in wild-type C57BL/6 mouse isolated primary chondrocytes assessed as reduction in cell proliferation at 2 uM by [3H]thymidine based liquid scintillation counting analysis. The settings on record: Primary chondrocyte. The method, boiled down: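 Monolayer primary chondrocytes (2×10^5 per well) from 1-week-old wild-type mice were treated with DMSO or 2 µM UNC1999 from 16 h after plating. At 24 h after plating they were labelled with 1 µCi 3H-thymidine for 16 h, washed and collagenase-detached. Radioactivity was read by liquid scintillation counting; N = 6.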

In experiment [9] the target is T1, EZH1/2 (Mus musculus). The experiment is described as follows: Inhibition of Ezh1/2 in wild-type C57BL/6 mouse fetal metatarsal bone assessed as reduction in H3K27me3 expression at 2 microM by immunohistochemical analysis. It counts as tissue-based. In outline:
as §5

The target in experiment [10] is T1, EZH1/2 (Mus musculus). As to the kind of experiment: Inhibition of Ezh1/2 in wild-type C57BL/6 mouse isolated primary chondrocytes transfected with Cdkn2a SiRNA assessed as reduction in cell proliferation at 2 uM measured after 24 hrs by [3H]thymidine based liquid scintillation counting analysis. The settings on record: Primary chondrocyte. In outline:
as §2

Experiment [11] concerns the target T1, EZH1/2 (Mus musculus). As to the kind of experiment: Inhibition of Ezh1/2 in wild-type C57BL/6 mouse isolated primary chondrocytes assessed as increase in Cdkn2b expression at 2 uM by RT-PCR analysis. It counts as cell-based. The settings on record: Primary chondrocyte. The method, boiled down:
(§6)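 Monolayer primary chondrocytes from 1-week-old wild-type mice received DMSO or UNC1999 (2 µM final) 16 h after plating. RNA was extracted and Cdkn2a and Cdkn2b mRNA quantified by real-time RT-PCR; N = 6.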

For experiment [12], the target named is T1, EZH1/2 (Mus musculus). The experiment is described as follows: Inhibition of Ezh1/2 in wild-type C57BL/6 mouse isolated primary chondrocyte pellets assessed as increase in Igfbp5 expression at 2 uM by RT-PCR analysis. Format: cell-based. The method, boiled down: as §3
Experiment [13] addresses T1, EZH1/2 (Mus musculus). The experiment is described as follows: Inhibition of Ezh1/2 in wild-type C57BL/6 mouse isolated primary chondrocytes assessed as increase in Cdkn2a expression at 2 uM by RT-PCR analysis. Format: cell-based. Particulars: Primary chondrocyte. The method, boiled down:
as §6

The target of experiment [14] is T1, EZH1/2 (Mus musculus). The experiment is described as follows: Inhibition of Ezh1/2 in wild-type C57BL/6 mouse isolated primary chondrocyte pellets assessed as reduction in cell hypertrophy at 2 uM measured after 1 week by alcian blue staining based assay. The settings on record: time 1.0 weeks. The method, boiled down: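 Wild-type chondrocyte pellets were cultured in 0.1% FBS medium with DMSO or 2 µM UNC1999 (from 16 h, refreshed every other day). Alcian blue-stained histological sections were examined for cell size at different time points, including 1 week.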

The target of experiment [15] is T1, EZH1/2 (Mus musculus). As to the kind of experiment: Inhibition of Ezh1/2 in wild-type C57BL/6 mouse fetal metatarsal bone assessed as increase in Igfbp3 expression at 2 uM by immunostaining assay. Format: tissue-based.
Experiment [16] addresses T1, EZH1/2 (Mus musculus). As to the kind of experiment: Inhibition of Ezh1/2 in Igfbp5-treated wild-type C57BL/6 mouse fetal metatarsal bone assessed as reduction in hypertrophic cell size at 2 uM. It counts as tissue-based. The method, boiled down:
as §1

Experiment [17] has as its target T1, EZH1/2 (Mus musculus). As to the kind of experiment: Inhibition of Ezh1/2 in wild-type C57BL/6 mouse isolated primary chondrocyte pellets assessed as reduction in Col10a1 expression at 2 uM by RT-PCR analysis. It counts as cell-based. In outline:
as §3

Experiment [18] concerns the target T1, EZH1/2 (Mus musculus). As to the kind of experiment: Inhibition of Ezh1/2 in wild-type C57BL/6 mouse isolated primary chondrocyte monolayer culture assessed as increase in Igfbp3 expression at 2 uM by immunostaining analysis. It counts as cell-based.
Experiment [19] has as its target T1, EZH1/2 (Mus musculus). As to the kind of experiment: Inhibition of Ezh1/2 in wild-type C57BL/6 mouse fetal metatarsal bone assessed as reduction in hypertrophic cell size at 2 uM. Format: tissue-based. The method, boiled down: as §1
In experiment [20] the target is T1, EZH1/2 (Mus musculus). The experiment is described as follows: Inhibition of Ezh1/2 in wild-type C57BL/6 mouse isolated primary chondrocyte pellets assessed as reduction in Ihh expression at 2 uM by RT-PCR analysis. It counts as cell-based. In outline: as §3
The target in experiment [21] is T1, EZH1/2 (Mus musculus). The experiment is described as follows: Inhibition of Ezh1/2 in wild-type C57BL/6 mouse fetal metatarsal bone assessed as increase in Igfbp5 expression at 2 uM by immunostaining assay. It counts as tissue-based.
In experiment [22] the target is T1, EZH1/2 (Mus musculus). The experiment is described as follows: Inhibition of Ezh1/2 in wild-type C57BL/6 mouse isolated primary chondrocyte pellets assessed as reduction in H3K27me2 level at 2 uM measured after 1 week by immunohistological staining based assay. Particulars: time 1.0 weeks. Format: cell-based. In outline: as §4

In the case of `CCCc1cc(C)[nH]c(=O)c1CNC(=O)c1cc(-c2ccc(N3CCN(C(C)C)CC3)nc2)cc2c1cnn2C(C)C`, the inhibition entry at EZH1/2 (Mus musculus) [1], at EZH1/2 (Mus musculus) [2], at EZH1/2 (Mus musculus) [3], on EZH1/2 (Mus musculus) [4] and at EZH1/2 (Mus musculus) [10] was “inactive” each time. Also, the inhibition entry at EZH1/2 (Mus musculus) [5], on EZH1/2 (Mus musculus) [6], on EZH1/2 (Mus musculus) [7], at EZH1/2 (Mus musculus) [8], on EZH1/2 (Mus musculus) [9] and at EZH1/2 (Mus musculus) [11] was “Active” throughout. For the same compound, the inhibition result at EZH1/2 (Mus musculus) [12], on EZH1/2 (Mus musculus) [13], at EZH1/2 (Mus musculus) [14], on EZH1/2 (Mus musculus) [15], on EZH1/2 (Mus musculus) [16] and at EZH1/2 (Mus musculus) [17] was “Active” in each case. The inhibition entry at EZH1/2 (Mus musculus) [18], on EZH1/2 (Mus musculus) [19], at EZH1/2 (Mus musculus) [20], on EZH1/2 (Mus musculus) [21] and at EZH1/2 (Mus musculus) [22] was “Active” each time.
